system: Influenza A virus; assay: Inhibition of Influenza A virus wild type M2 proton channel expressed in Xenopus laevis oocyte at 100 uM after 2 mins by two-electrode […] clamp assay
In short: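 Full-length AM2 (WT) was expressed in Xenopus oocyte membranes and recorded by two-electrode voltage clamp during low-pH activation. Percent inhibition was read after only 2 min of exposure, before equilibrium was reached. IC50 values from this read-out are apparent kinetic values, not equilibrium dissociation constants.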

Compared with Fc1ccc(CNC23CC4CC(CC(C4)C2)C3)cc1, Nc1ccc(CNC23CC4CC(CC(C4)C2)C3)cc1 is lower in inhibition: 77% for the first, 31% for the second.

Going from Oc1ccc(CNC23CC4CC(CC(C4)C2)C3)cc1F to Oc1ccc(CNC23CC4CC(CC(C4)C2)C3)cc1O, the inhibition falls from 65% to 44%.

Compared with c1ccc(CNC23CC4CC(CC(C4)C2)C3)nc1, c1ccc(CNC23CC4CC(CC(C4)C2)C3)cc1 is higher in inhibition: 12% for the first, 77% for the second.

Going from N#Cc1ccc(CNC23CC4CC(CC(C4)C2)C3)cc1 to Oc1ccc(CNC23CC4CC(CC(C4)C2)C3)cc1, the inhibition rises from 36% to 67%.

First: Oc1ccc(CNC23CC4CC(CC(C4)C2)C3)c(Cl)c1
Second: Oc1ccc(CNC23CC4CC(CC(C4)C2)C3)c(O)c1
The inhibition of the first is higher: 78% for the first, 64% for the second.

Going from COc1ccccc1CNC12CC3CC(CC(C3)C1)C2 to Oc1ccccc1CNC12CC3CC(CC(C3)C1)C2, the inhibition rises from 22% to 81%.

Going from CC(=O)Nc1ccc(CNC23CC4CC(CC(C4)C2)C3)cc1 to CC(=O)c1ccc(CNC23CC4CC(CC(C4)C2)C3)cc1, the inhibition falls from 3% to 2%.

Going from NCc1ccc(CNC23CC4CC(CC(C4)C2)C3)cc1 to OCc1ccc(CNC23CC4CC(CC(C4)C2)C3)cc1, the inhibition rises from 3% to 26%.

Compared with COc1ccc(CN(C)C23CC4CC(CC(C4)C2)C3)cc1, COc1ccc(COC23CC4CC(CC(C4)C2)C3)cc1 is higher in inhibition: 34% for the first, 51% for the second.

Going from O=[N+]([O-])c1ccc(CNC23CC4CC(CC(C4)C2)C3)cc1 to CS(=O)(=O)c1ccc(CNC23CC4CC(CC(C4)C2)C3)cc1, the inhibition falls from 49% to 45%.

Compared with COC(=O)[C@H](Cc1cnc[nH]1)NCC12CC3CC(CC(C3)C1)C2, COc1ccc(CNC23CC4CC(CC(C4)C2)C3)cc1O is higher in inhibition: 27% for the first, 46% for the second.

Going from C[S+]([O-])c1ccc(CNC23CC4CC(CC(C4)C2)C3)cc1 (stereo unspecified) to COc1ccc(CNC23CC4CC(CC(C4)C2)C3)cc1, the inhibition rises from 2% to 43%.

First: c1cc2cn[nH]c2cc1CNC12CC3CC(CC(C3)C1)C2
Second: c1nc2cc(CNC34CC5CC(CC(C5)C3)C4)ccc2[nH]1
The inhibition of the first is higher: 79% for the first, 26% for the second.

Going from c1cc(CNC23CC4CC(CC(C4)C2)C3)co1 to c1cc(CNC23CC4CC(CC(C4)C2)C3)ccn1, the inhibition falls from 73% to 6%.

Going from O=[N+]([O-])c1cc(CNC23CC4CC(CC(C4)C2)C3)ccc1O to Oc1ccc(CNC23CC4CC(CC(C4)C2)C3)cc1Cl, the inhibition rises from 66% to 78%.

Going from Oc1cc(F)ccc1CNC12CC3CC(CC(C3)C1)C2 to COc1ccc(CNC23CC4CC(CC(C4)C2)C3)c(O)c1, the inhibition falls from 87% to 56%.

Compared with CC(C)(C)OC(=O)Nc1ccc(CNC23CC4CC(CC(C4)C2)C3)cc1, NC(=O)c1ccc(CNC23CC4CC(CC(C4)C2)C3)cc1 is lower in inhibition: 13% for the first, 7% for the second.

First: c1cc(-c2nnn[nH]2)ccc1CNC12CC3CC(CC(C3)C1)C2
Second: c1cnn(-c2ccc(CNC34CC5CC(CC(C5)C3)C4)cc2)c1
The inhibition of the first is higher: 6% for the first, 4% for the second.

First: C[C@@H]1[C@@H](/N=C/c2ccc(O)cc2)C[C@H]2C[C@@H]1C2(C)C
Second: Oc1ccc(/C=N/C23CC4CC(CC(C4)C2)C3)cc1
The inhibition of the first is higher: 91% for the first, 81% for the second.

Compared with c1cn(-c2ccc(CNC34CC5CC(CC(C5)C3)C4)cc2)cn1, Oc1cccc(CNC23CC4CC(CC(C4)C2)C3)c1 is higher in inhibition: 4% for the first, 88% for the second.

Compared with O=[N+]([O-])c1ccccc1CNC12CC3CC(CC(C3)C1)C2, COc1cc(O)ccc1CNC12CC3CC(CC(C3)C1)C2 is lower in inhibition: 48% for the first, 0% for the second.

First: COc1ccc(CNC23CC4CC(CC(C4)C2)C3)c(OC)c1
Second: COc1cc(CNC23CC4CC(CC(C4)C2)C3)ccc1O
The inhibition of the first is lower: 16% for the first, 76% for the second.

Going from OC1CCC(CNC23CC4CC(CC(C4)C2)C3)CC1 (racemic) to c1cc2c(cc1CNC13CC4CC(CC(C4)C1)C3)OCO2, the inhibition rises from 16% to 54%.

Source: ChEMBL document CHEMBL2321761, “Discovery of novel dual inhibitors of the wild-type and the most prevalent drug-resistant mutant, S31N, of the M2 proton channel from influenza A virus” (J Med Chem, 2013)
